Experimental data from the M2OR odorant receptor database.
Changes are numbered by the printed parent chain.

Experiments:
Details in all cases: stereoisomer not certain
O10H2 = system: T1, O10H2
T1 sequence (whole entry): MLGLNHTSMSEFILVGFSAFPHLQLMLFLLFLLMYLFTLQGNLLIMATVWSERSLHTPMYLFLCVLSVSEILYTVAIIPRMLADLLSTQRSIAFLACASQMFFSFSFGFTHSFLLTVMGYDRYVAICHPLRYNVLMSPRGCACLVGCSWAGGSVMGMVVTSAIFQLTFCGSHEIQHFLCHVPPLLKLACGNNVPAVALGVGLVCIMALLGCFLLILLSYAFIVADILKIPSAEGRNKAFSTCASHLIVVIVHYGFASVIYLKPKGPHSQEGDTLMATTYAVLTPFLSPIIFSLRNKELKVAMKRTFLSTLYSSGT
How it was run: (§1)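 Transient luciferase assays in mammalian cell lines were common, though methods varied by source. The values come from published papers and their supplementary material, with extra details from the original authors when needed. Responsive refers to a measured signal the original authors judged statistically different from baseline, and non-responsive (inactive) to the remainder.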

O10H3 R54H = system: T2, O10H3 R54H
T2 sequence (whole entry): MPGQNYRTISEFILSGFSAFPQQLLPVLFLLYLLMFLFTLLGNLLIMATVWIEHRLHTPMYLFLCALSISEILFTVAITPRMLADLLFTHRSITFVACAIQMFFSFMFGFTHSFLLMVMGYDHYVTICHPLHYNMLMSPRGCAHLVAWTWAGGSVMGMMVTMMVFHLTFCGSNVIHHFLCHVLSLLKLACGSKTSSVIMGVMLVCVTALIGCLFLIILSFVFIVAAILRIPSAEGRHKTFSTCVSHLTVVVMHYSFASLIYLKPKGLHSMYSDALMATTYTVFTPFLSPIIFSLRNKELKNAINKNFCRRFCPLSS
How it was run: as §1

O10H4 I50V = system: T3, O10H4 I50V
T3 sequence (whole entry): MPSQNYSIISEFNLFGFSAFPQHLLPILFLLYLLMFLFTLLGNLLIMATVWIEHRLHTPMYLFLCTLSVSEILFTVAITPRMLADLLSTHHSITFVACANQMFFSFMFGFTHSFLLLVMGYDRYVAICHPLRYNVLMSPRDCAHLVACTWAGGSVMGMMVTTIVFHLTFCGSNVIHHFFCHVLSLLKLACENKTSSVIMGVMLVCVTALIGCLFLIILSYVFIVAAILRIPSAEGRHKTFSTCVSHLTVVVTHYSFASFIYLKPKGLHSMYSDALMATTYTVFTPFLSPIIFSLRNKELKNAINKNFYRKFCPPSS
How it was run: as §1

O10H5 S268Y = system: T4, O10H5 S268Y
T4 sequence (whole entry): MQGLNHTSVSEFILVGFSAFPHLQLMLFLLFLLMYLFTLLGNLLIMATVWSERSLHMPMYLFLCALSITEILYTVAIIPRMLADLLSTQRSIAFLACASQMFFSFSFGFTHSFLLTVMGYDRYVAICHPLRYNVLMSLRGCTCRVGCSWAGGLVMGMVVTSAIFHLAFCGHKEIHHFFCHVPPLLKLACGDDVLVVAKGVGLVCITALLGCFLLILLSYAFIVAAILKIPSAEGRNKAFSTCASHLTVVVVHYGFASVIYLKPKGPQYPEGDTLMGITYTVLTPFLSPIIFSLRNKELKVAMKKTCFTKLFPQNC
How it was run: as §1

O10J1 M62I I103M = system: T5, O10J1 M62I I103M
T5 sequence (whole entry): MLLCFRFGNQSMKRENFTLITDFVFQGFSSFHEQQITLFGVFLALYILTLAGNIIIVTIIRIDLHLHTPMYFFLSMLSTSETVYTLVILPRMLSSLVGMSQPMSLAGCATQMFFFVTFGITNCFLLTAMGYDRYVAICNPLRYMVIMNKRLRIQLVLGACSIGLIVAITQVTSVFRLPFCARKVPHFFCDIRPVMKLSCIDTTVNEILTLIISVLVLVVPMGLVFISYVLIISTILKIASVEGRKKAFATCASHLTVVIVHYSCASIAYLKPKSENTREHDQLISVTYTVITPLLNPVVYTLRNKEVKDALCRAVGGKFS
How it was run: as §1

O10J1 M62I = system: T6, O10J1 M62I
T6 sequence (whole entry): T5 sequence (whole entry) with M103I
How it was run: as §1

O10J3 Q235R E319G = system: T7, O10J3 Q235R E319G
T7 sequence (whole entry): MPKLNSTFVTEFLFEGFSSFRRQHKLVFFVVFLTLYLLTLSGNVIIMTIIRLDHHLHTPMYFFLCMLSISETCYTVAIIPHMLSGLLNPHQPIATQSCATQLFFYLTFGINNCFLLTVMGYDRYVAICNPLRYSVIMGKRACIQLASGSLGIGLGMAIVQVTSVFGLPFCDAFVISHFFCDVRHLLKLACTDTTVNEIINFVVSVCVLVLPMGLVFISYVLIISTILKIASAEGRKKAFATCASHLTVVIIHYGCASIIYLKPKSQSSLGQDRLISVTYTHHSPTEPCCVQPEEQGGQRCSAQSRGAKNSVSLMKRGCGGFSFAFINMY
How it was run: as §1

O10P1 R195K = system: T8, O10P1 R195K
T8 sequence (whole entry): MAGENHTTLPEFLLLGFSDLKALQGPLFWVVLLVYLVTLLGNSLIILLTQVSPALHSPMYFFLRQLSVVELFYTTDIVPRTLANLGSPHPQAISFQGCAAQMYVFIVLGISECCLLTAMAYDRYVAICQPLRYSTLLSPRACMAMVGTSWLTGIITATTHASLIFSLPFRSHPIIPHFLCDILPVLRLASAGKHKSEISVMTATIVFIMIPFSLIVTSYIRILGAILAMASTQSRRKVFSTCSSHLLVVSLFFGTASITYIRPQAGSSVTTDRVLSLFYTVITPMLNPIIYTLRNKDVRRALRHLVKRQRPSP
How it was run: as §1

O10Q1 E12D = system: T9, O10Q1 E12D
T9 sequence (whole entry): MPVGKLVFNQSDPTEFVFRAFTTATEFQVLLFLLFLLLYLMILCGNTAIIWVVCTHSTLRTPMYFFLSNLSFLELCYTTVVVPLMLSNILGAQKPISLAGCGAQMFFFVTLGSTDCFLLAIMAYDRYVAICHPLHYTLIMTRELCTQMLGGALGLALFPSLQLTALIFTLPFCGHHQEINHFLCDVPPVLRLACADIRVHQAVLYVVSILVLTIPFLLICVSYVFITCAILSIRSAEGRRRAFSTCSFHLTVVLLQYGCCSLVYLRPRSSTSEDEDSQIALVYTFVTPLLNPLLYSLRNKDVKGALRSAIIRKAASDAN
How it was run: as §1

O10Q1 Q10R E12D = system: T10, O10Q1 Q10R E12D
T10 sequence (whole entry): T9 sequence (whole entry) with Q10R
How it was run: as §1

Measured: odorant receptor agonist call;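 also: active if original authors judged signal statistically different from baseline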

CC1=C(O)C(=O)C(C)O1 (stereo not given)
inactive: all assays above

CCCCCCC=CCCC=O
inactive: all assays above

Cc1cnc(C)c(C)n1
inactive: all assays above

CCC1OC(C)=C(O)C1=O (stereo not given)
inactive: all assays above

CC1=NC(C)C(C)S1 (stereo not given)
inactive: all assays above

CC1=C(O)C(=O)OC1C (stereo not given)
inactive: all assays above

CCCC(S)CCOC(C)=O (stereo not given)
inactive: all assays above

CCC1OC(=O)C(O)=C1C (stereo not given)
inactive: all assays above
